Results taken from ChEMBL document CHEMBL1155553, “Design and synthesis of alpha-ketoamides as cathepsin S inhibitors with potential applications against tumor invasion and angiogenesis” (J Med Chem, 2010).

Tests used:
Cathepsin S [1] = target: T1, Cathepsin S (Homo sapiens, UniProt P25774); experiment: Inhibition of human recombinant cathepsin S expressed in Escherichia coli BL21 (DE3) after 10 mins by fluorescence assay
Target sequence in this assay (P25774 whole entry): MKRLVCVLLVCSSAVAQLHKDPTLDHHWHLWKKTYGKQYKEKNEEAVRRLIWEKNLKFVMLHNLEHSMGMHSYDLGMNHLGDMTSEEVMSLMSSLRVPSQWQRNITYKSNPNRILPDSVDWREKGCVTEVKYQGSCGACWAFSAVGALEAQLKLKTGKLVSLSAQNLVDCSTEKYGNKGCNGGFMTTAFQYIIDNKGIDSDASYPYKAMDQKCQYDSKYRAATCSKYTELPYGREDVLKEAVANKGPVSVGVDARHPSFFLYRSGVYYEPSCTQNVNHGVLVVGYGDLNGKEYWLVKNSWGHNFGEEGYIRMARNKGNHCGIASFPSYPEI

[2] = Antiinvasive activity in human CL1-5 cells assessed as cellular migration after 24 hrs by fluorescence assay relative to control; assay type: functional; design: concentration or dose not given beside the values
HUVEC [3] = experiment: Antiinvasive activity in VEGF-stimulated HUVEC assessed as cellular migration after 24 hrs by fluorescence assay relative to control; assay type: functional, Homo sapiens; design: concentration or dose not given beside the values
[4] = target: Procathepsin L (Homo sapiens) (UniProt P07711); experiment: Inhibition of cathepsin L assessed as proteolytic activity at 40 nM by fluorimetric assay; design: Activity: scale not given: the % may be the effect or the level left
[5] = target: Cathepsin B (Homo sapiens) (UniProt P07858); experiment: Inhibition of cathepsin B assessed as proteolytic activity at 40 nM by fluorimetric assay; design: Activity: scale not given: the % may be the effect or the level left
[6] = Cytotoxicity against human CL1-5 cells by MTT assay; assay type: cell-based
Procedure, shortened: (§1)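 Overall cytotoxicity measured by MTT proliferation assay, compounds tested at concentrations up to 50 μM.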

HUVEC [7] = experiment: Cytotoxicity against HUVEC by MTT assay; assay type: cell-based; conditions: Homo sapiens; procedure, shortened: as §1
[8] = Antiinvasive activity in human CL1-5 cells after 24 hrs by fluorescence assay; assay type: functional
Procedure, shortened: (§2)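 CL1-5 lung adenocarcinoma cells (2 × 10⁵ per well) treated with compound; control wells received DMSO (10 μL) in medium (2 mL). Cell traversal/invasion expressed as percent of DMSO control (set 100%); mean ± SD from hexaplicate experiments.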

[9] = Antiinvasive activity in human CL1-5 cells assessed as cellular invasion after 24 hrs by fluorescence assay; assay type: functional; procedure, shortened: as §2
HUVEC [10] = experiment: Antiangiogenic activity in VEGF-stimulated HUVEC assessed as inhibition of capillary tube formation after 16 hrs by photographic analysis; assay type: functional, Homo sapiens; design: scale not given: the % may be the effect or the level left
Procedure, shortened: (§3)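 HUVEC plated on Matrigel-coated wells, treated with α-ketoamide in presence of VEGF (20 ng/mL); after 16 h incubation cultures photographed and capillary tubes (branch points) counted under microscope at 100× magnification. Tube formation expressed relative to DMSO control; mean ± SD from three separate experiments.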

HUVEC [11] = experiment: Antiangiogenic activity in VEGF-stimulated HUVEC assessed as capillary tube formation after 16 hrs by photographic analysis; assay type: functional, Homo sapiens; procedure, shortened: as §3
Cathepsin S [12] = target: T1, Cathepsin S; experiment: Inhibition of cathepsin S-mediated cleavage of fibronectin by cell-based ECM degradation assay
Target sequence in this assay (P25774 115-331 limits assumed): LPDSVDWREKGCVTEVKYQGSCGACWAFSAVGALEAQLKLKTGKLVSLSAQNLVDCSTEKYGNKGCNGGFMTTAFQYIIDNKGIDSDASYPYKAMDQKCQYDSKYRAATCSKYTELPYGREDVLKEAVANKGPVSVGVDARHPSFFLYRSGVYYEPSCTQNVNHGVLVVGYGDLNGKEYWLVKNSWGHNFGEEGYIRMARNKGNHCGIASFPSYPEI

Procathepsin L (Homo sapiens), sequence (P07711 114-333 limits assumed): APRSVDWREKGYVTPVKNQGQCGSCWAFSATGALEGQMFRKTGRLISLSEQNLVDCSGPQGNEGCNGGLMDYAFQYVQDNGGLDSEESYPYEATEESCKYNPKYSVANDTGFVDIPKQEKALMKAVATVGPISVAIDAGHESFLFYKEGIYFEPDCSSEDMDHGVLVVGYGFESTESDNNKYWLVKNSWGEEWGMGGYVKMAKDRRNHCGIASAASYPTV

SMILES	IC50 (Cathepsin S [1]) [nM]	Activity [2] [%]	Activity (HUVEC [3]) [%]	IC50 [6] [nM]	IC50 (HUVEC [7]) [nM]	also measured
CCOC(=O)CNC(=O)C(=O)C(COCc1ccccc1)NC(=O)[C@H](CC1CCCCC1)NC(=O)c1cncc(C)n1 (some centres not stated)	6.1	60	62	–	–	–
CCOC(=O)CNC(=O)C(=O)C(COCc1ccccc1)NC(=O)[C@H](CC1CCCCC1)NC(=O)c1cccc([N+](=O)[O-])c1 (some centres not stated)	1.9	67	39	> 50000	> 50000	Activity [4]: 2.9%; Activity [5]: 97%
CCOC(=O)CNC(=O)C(=O)C(COCc1ccccc1)NC(=O)[C@H](CC1CCCCC1)NC(=O)c1ccc(OC(C)=O)cc1 (some centres not stated)	2	69	27	> 50000	> 50000	Activity [4]: 0.4%; Activity [5]: 91%
CCOC(=O)CNC(=O)C(=O)C(COCc1ccccc1)NC(=O)[C@H](CC1CCCCC1)NC(=O)c1ccc(C(=O)OC)c(NC(=O)OC(C)(C)C)c1 (some centres not stated)	49.2	51	82	36000	47000	Activity [4]: 8.7%; Activity [5]: 89%
CCOC(=O)CNC(=O)C(=O)C(COCc1ccccc1)NC(=O)[C@H](CC1CCCCC1)NC(=O)Cc1cccc2ccccc12 (some centres not stated)	5.7	41	54	–	–	–
CCOC(=O)CNC(=O)C(=O)C(COCc1ccccc1)NC(=O)[C@H](CC1CCCCC1)NC(=O)c1cccc(C)c1[N+](=O)[O-] (some centres not stated)	5.6	79	83	–	–	–
CCOC(=O)CNC(=O)C(=O)C(COCc1ccccc1)NC(=O)[C@H](CC1CCCCC1)NC(=O)/C=C/c1cc(OC)ccc1OC (some centres not stated)	3.8	81	59	> 50000	–	–
CCOC(=O)CNC(=O)C(=O)C(COCc1ccccc1)NC(=O)[C@H](CC1CCCCC1)NC(=O)c1ccc([N+](=O)[O-])s1 (some centres not stated)	10.3	64	56	> 50000	48000	–
N#C[C@H](COCc1ccccc1)NC(=O)[C@H](CC1CCCCC1)NC(=O)N1CCOCC1	–	67	83	> 50000	> 50000	Activity [4]: 44.8%; Activity [5]: 104%
CCOC(=O)CNC(=O)C(=O)C(COCc1ccccc1)NC(=O)[C@H](CC1CCCCC1)NC(=O)c1ccc(C(=O)OC)c(N)c1 (some centres not stated)	5.8	53	49	> 50000	> 50000	Activity [4]: 8%; Activity [5]: 84%; Activity [8]: 67%; Activity [9]: 33%; Activity (HUVEC [10]): 57%; Activity (HUVEC [11]): 43%; inhibition (Cathepsin S [12]): Dose-dependent effect
CCOC(=O)CNC(=O)C(=O)C(COCc1ccccc1)NC(=O)[C@H](CC1CCCCC1)NC(=O)c1cc(Cl)ccc1[N+](=O)[O-] (some centres not stated)	8	76	68	> 50000	> 50000	–
CCOC(=O)CNC(=O)C(=O)C(COCc1ccccc1)NC(=O)[C@H](CC1CCCCC1)NC(=O)C1(C)CC1 (some centres not stated)	3.4	101	95	> 50000	35000	–
CC(C)C[C@H](NC(=O)[C@H]1O[C@@H]1C(=O)O)C(=O)NCCCCN=C(N)N	–	–	–	–	–	inhibition [4]: -1.3%; inhibition [5]: 75%
CCOC(=O)CNC(=O)C(=O)C(COCc1ccccc1)NC(=O)[C@H](CC1CCCCC1)NC(=O)CCC(=O)c1ccc2ccc3cccc4ccc1c2c34 (some centres not stated)	> 100	–	–	–	–	–
CCOC(=O)CNC(=O)C(=O)[C@H](COCc1ccccc1)NC(=O)[C@H](CC1CCCCC1)NC(=O)c1cc(Br)ccc1N	6.2	52	69	–	–	–
CCOC(=O)CNC(=O)C(=O)[C@H](COCc1ccccc1)NC(=O)[C@H](CC1CCCCC1)NC(=O)c1cc(F)ccc1F	11.5	48	34	–	–	–
CCOC(=O)CNC(=O)C(=O)C(COCc1ccccc1)NC(=O)[C@H](CC1CCCCC1)NC(=O)c1cc(Cl)cc([N+](=O)[O-])c1 (some centres not stated)	22.8	80	73	> 50000	> 50000	–
CCOC(=O)CNC(=O)C(=O)C(COCc1ccccc1)NC(=O)[C@H](CC1CCCCC1)NC(=O)C1=CC(=O)CC(C)(C)O1 (some centres not stated)	4.3	98	89	> 50000	37000	–
CCOC(=O)CNC(=O)C(=O)C(COCc1ccccc1)NC(=O)[C@H](CC1CCCCC1)NC(=O)c1ccc(Cl)c(NC(=O)OC(C)(C)C)c1 (some centres not stated)	15.7	50	48	42000	48000	–
CCOC(=O)CNC(=O)C(=O)C(COCc1ccccc1)NC(=O)[C@H](CC1CCCCC1)NC(=O)c1cc(SC)ccc1Cl (some centres not stated)	3.6	65	–	32000	> 50000	Activity [4]: 17.4%; Activity [5]: 92%
CCOC(=O)CNC(=O)C(=O)C(COCc1ccccc1)NC(=O)[C@H](CC1CCCCC1)NC(=O)Cc1cccs1 (some centres not stated)	7.2	67	59	> 50000	39000	–
CCOC(=O)CNC(=O)C(=O)C(COCc1ccccc1)NC(=O)[C@H](CC1CCCCC1)NC(=O)c1ccc(C)cc1 (some centres not stated)	6.2	55	55	–	–	–
CCOC(=O)CNC(=O)C(=O)C(COCc1ccccc1)NC(=O)[C@H](CC1CCCCC1)NC(=O)c1ccc(Br)o1 (some centres not stated)	2.3	80	76	–	–	–
CCOC(=O)CNC(=O)C(=O)C(COCc1ccccc1)NC(=O)[C@H](CC1CCCCC1)NC(=O)CC(c1ccccc1)(c1ccccc1)c1ccccc1 (some centres not stated)	> 100	–	–	> 50000	–	–
CCOC(=O)CNC(=O)C(=O)C(COCc1ccccc1)NC(=O)[C@H](CC1CCCCC1)NC(=O)c1ccc(Cl)c(N)c1 (some centres not stated)	2.1	68	46	> 50000	> 50000	–
CCOC(=O)CNC(=O)C(=O)C(COCc1ccccc1)NC(=O)[C@H](CC1CCCCC1)NC(=O)c1cc(Br)ccc1NC(=O)OC(C)(C)C (some centres not stated)	23.8	76	86	–	–	–
CCOC(=O)CNC(=O)C(=O)C(COCc1ccccc1)NC(=O)[C@H](CC1CCCCC1)NC(=O)c1cc2ccccc2n1C (some centres not stated)	7.1	69	55	–	–	–
CCOC(=O)CNC(=O)C(=O)C(COCc1ccccc1)NC(=O)[C@H](CC1CCCCC1)NC(=O)c1cc(OC)ccc1[N+](=O)[O-] (some centres not stated)	3.1	95	98	> 50000	39000	–
CCCCCC1OC(=O)C(C(=O)N[C@@H](CC2CCCCC2)C(=O)NC(COCc2ccccc2)C(=O)C(=O)NCC(=O)OC)=CC1C (some centres not stated)	42.3	119	99	–	–	–
CCOC(=O)CNC(=O)C(=O)C(COCc1ccccc1)NC(=O)[C@H](CC1CCCCC1)NC(=O)c1cccc(F)c1F (some centres not stated)	5.9	115	107	–	–	–
